Calls of active or inactive are those of the source.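 Rule for the calls, unless noted: active = NADPH fluorescence slope more negative than the mean of all samples by about 3 SD, 99.7% confidence; inactive = the rest.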

In general, inhibition refers to the drop in the measured response relative to a control, in per cent.

Experiment [1] can be described thus: inhibitors of TNFa-induced NFkB p65 translocation, primary screen, imaging, HUVEC, MLSMR starter and 10KST1 sets (AID 438;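 active = inhibition above 20% together with a positive visual image hit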;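 note: compound added about 3h40 before a 20 min TNFalpha stimulation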;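 for inhibition: signal is the nuclear over cytoplasmic p65 intensity ratio per well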). The conditions noted are these: HUVEC TNFa-induced p65 nuclear translocation; cell count: measured here: nuclei count (cytotoxicity indicator), at 2.08 µM; inhibition: at 2 µM, stronger effect = higher value, 0% TNFa-plus-vehicle, 100% no-TNFa wells.

Experiment [2] can be described thus: inhibitors of E-selectin induction by TNFa, primary screen, imaging, HUVEC, immunofluorescence, MLSMR starter and 10KST1 sets (AID 487;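 active = visually confirmed hit in the image check and inhibition above 20%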;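 for inhibition: signal is fraction of cell area covered by stained E-selectin grains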;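 for nuclei count: 100% = median nuclei count of all wells on the same plate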). The conditions noted are these: HUVEC TNFalpha-induced E-selectin immunofluorescence imaging, at 2 µM; inhibition: stronger effect = higher value; nuclei count: measured here: cell number, toxicity.
Experiment [3] is described as follows: DUSP6 inhibitors restoring Erk phosphorylation by chemical complementation, primary imaging in DUSP6-transfected HeLa (AID 609;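 active = compounds giving at least 50% inhibition in the cell-based MKP-3 phosphatase rescue imaging test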;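 for inhibition: phospho-Erk level distribution per well compared with pooled transfected vehicle control wells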). The conditions noted are these: HeLa MKP-3 transfected, phospho-Erk imaging KS statistic, at 10 µM, cells stimulated with TPA for 15 min.
The target of experiment [4] is Dual specificity protein phosphatase 6 (Homo sapiens) (UniProt Q16828). The experiment is described as above. The conditions noted are these: HeLa MKP-3 transfected, phospho-Erk imaging KS statistic; at 10 µM; stronger effect = higher value; cells stimulated with TPA for 15 min.
In experiment [5] the target is Voltage-gated potassium channel subunit beta-2 (Rattus norvegicus) (UniProt P62483). Nature of the experiment: KvBeta enzyme negative modulators, primary screen, biochemical, NADPH fluorescence (AID 622;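 active = fluorescence slope higher than the sample average by over 3 SD, cut at about -0.22 in these data, passing the limit was not always enough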;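 note: slope of raw intensity against log time taken from 70 to 1610 s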). The conditions noted are these: recombinant KvBeta, 4-cyanobenzaldehyde reduction, at 10 µM, stronger effect = higher value.
The target is the same in experiment [6]. Nature of the experiment: KvBeta positive modulators, primary screen, biochemical, NADPH fluorescence (AID 623).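 Note: fluorescence intensity change per second fitted from 20 to 320 s.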 The following applies: Recombinant KvBeta, NADPH fluorescence decrease slope, 10 min; at 10 µM; stronger effect = lower value.
In experiment [7] the target is Alpha-2C adrenergic receptor (Homo sapiens) (UniProt P18825). Nature of the experiment: modulators of alpha2C/GIRK thallium flux, primary screen, cell-based, HEK293 alpha2C/GIRK1/2 (AID 624;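 active = fluorescence slope after compound addition differing from the mean of all screened samples at 99.7% confidence, in either direction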;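 note: slope of fluorescence ratio to pre-addition baseline per second over 15 to 24 s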). The conditions noted are these: thallium flux BTC fluorescence, at 10 µM, actives lie on both sides.
Experiment [8] in a line: inhibitors of larval lipid processing in zebrafish, primary screen, whole organism, PED6 fluorescence, gall bladder and intestine (AID 686;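 active = a full or partial loss of lipid-probe fluorescence in the fish gall bladder, intestine or both, judged by eye; inactive = no fluorescence loss, or compound toxic to the fish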;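 note: larvae 5 to 7 days old with five fish per well; signal comes from phospholipase A2 cleavage of quenched PED6 carried via bile; overnight exposure to compound and PED6 before scoring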). The following applies: Zebrafish larvae PED6 lipid processing, fluorescence scoring; screened at 20 µM (by protocol). In a few lines: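 Also added: quenched phospholipase substrate PED6, 100 nM final, ingested by larvae; System: zebrafish larvae, 5-7 d; Quantity: 5 larvae per well; Compound: 20 µM single dose; Schedule: overnight compound and PED6 incubation; Read-out: visual per-well fluorescence inhibition score; Measured by: By-eye fluorescence microscopy; Medium: E3.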

Experiment [9] in a line: inhibitors of Chlamydomonas gravitaxis, primary screen, whole organism, Chlamydomonas reinhardtii, WT vs cilia-less mutant, absorbance, 96-well (AID 463189;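 active = inhibition at or above 50% relative to wild type and mutant plate controls; inactive = inhibition below 50%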;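 note: 0% = wild type cc124 cells in DMSO and 100% = ciliumless bld1 mutant cells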). The conditions noted are these: OD600 absorbance, 2 days, at 10 µM, stronger effect = higher value.
Setting [10] is: measured here: cell density z-score.
[11] abbreviates: measured here: nuclear c-Myc green intensity z-score.
[12] abbreviates: measured here: nuclear pErk red intensity z-score, stronger effect = higher value.

Alpha-2C adrenergic receptor (Homo sapiens), sequence (P18825 whole entry, looked up): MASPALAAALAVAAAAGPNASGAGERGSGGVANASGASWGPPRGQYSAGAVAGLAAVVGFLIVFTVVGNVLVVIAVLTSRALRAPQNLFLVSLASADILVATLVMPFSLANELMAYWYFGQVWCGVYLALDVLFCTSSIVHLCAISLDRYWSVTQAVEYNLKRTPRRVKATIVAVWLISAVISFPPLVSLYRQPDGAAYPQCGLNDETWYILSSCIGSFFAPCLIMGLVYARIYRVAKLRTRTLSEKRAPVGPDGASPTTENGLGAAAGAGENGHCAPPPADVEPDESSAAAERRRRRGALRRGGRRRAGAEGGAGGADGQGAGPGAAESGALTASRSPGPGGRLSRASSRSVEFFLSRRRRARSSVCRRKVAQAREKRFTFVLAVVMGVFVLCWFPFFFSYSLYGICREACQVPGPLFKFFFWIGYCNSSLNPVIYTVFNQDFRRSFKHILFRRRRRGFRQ
Dual specificity protein phosphatase 6 (Homo sapiens), sequence (Q16828 whole entry, looked up): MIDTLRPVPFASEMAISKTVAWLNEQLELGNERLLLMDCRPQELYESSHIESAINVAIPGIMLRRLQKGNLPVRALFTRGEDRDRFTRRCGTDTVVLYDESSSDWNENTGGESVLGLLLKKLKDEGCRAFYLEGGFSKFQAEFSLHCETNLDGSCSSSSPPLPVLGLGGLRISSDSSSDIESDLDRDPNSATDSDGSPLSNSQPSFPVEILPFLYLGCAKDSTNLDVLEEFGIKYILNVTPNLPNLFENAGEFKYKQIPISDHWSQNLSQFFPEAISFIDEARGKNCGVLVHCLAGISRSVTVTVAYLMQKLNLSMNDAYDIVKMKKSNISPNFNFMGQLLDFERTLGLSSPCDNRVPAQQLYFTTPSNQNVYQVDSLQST
Voltage-gated potassium channel subunit beta-2 (Rattus norvegicus), sequence (P62483 whole entry, looked up): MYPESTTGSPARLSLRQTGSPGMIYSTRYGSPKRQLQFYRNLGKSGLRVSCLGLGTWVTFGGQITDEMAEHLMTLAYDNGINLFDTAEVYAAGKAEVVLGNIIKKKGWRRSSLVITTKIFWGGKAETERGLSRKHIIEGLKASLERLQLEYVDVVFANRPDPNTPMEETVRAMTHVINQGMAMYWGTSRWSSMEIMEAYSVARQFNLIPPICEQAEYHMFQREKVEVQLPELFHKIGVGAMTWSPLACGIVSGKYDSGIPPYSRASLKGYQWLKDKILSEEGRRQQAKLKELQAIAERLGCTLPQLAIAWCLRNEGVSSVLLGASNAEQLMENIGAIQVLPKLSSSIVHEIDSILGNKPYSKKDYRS

With `N#CCCN(CCC#N)c1nnc(-c2ccccc2)s1`, the cell count in experiment [1] stood at 391. Also, the inhibition in experiment [1] was -3.1% (inactive); in experiment [2], -60.9% (inactive); in experiment [4], 17% (inactive); in experiment [9], 27.2% (inactive). This compound also came in with a nuclei count in experiment [2] of 159%. Also, the figures for the z-score in [3] (setting [10]), in experiment [3] (setting [11]) and in experiment [3] (setting [12]) were 1.49, 1.59 and -1.79, respectively. The fluorescence slope in experiment [5] was -0.384 (inactive). The NADPH fluorescence slope in experiment [6] was -3.6e-05 (inactive). Also, the slope in [7] was 0.00496 (inactive). For the same compound, the outcome in [8] is “inactive; toxic”.

Regarding `CCOC(=O)c1sc2c(c1C)c(=O)c(C(=O)OCC)cn2CC`, in [1], the cell count came to 584. In addition, the inhibition is -4.2% (inactive) in [1], -79% (inactive) in [2], 7.01% (inactive) in experiment [4] and -0.239% (inactive) in experiment [9]. Moreover, in experiment [2], the nuclei count amounted to 156%. The z-score is -0.851 in [3] (setting [10]), -0.225 in experiment [3] (setting [11]) and 0.403 in experiment [3] (setting [12]). The fluorescence slope in experiment [5] was -0.376 (inactive). Moreover, the NADPH fluorescence slope in experiment [6] was 4.1e-06 (inactive). Further, the slope in [7] was 0.00559 (inactive). In experiment [8], the compound was called inactive.

Consider `COc1cccc(C2/C(=C(/O)c3ccc(C)cc3)C(=O)C(=O)N2Cc2ccco2)c1` (centres undefined), for which the cell count in experiment [1] was 552. Moreover, the inhibition in [1] is -6.3% (inactive); in experiment [2], -20% (inactive); in [4] it was 4.72% (inactive); in experiment [9], 15.2% (inactive). The nuclei count in experiment [2] turned out to be 123%. The figures for the z-score in [3] (setting [10]), in experiment [3] (setting [11]) and in [3] (setting [12]) were 0.537, 0.655 and -1.35, respectively. Further, the fluorescence slope in experiment [5] was -0.512 (inactive). In experiment [6], the NADPH fluorescence slope was -5.6e-05 (inactive). Besides, the slope in [7] was 0.00539 (inactive). Moreover, the compound was called inactive in [8].

Consider `Cc1c(/C(O)=C2\C(=O)C(=O)N(CCCN(C)C)C2c2ccccc2)cnn1-c1ccccc1` (centres undefined), for which the cell count in experiment [1] was found to be 528. The inhibition in [1] is 1.1% (inactive); in [2], -134% (inactive); in experiment [4], 1.6e-07% (inactive); in experiment [9], -16.4% (inactive). Further, the nuclei count in experiment [2] is 139%. Also, the z-score is -0.232 in experiment [3] (setting [10]), 0.596 in experiment [3] (setting [11]) and 1.69 in experiment [3] (setting [12]). Also, the fluorescence slope in [5] is -0.579 (inactive). The NADPH fluorescence slope in experiment [6] was -2.7e-05 (inactive). The slope in [7] was 0.00616 (inactive). Further, in [8], the result was inactive.

`Cc1ccc(C2/C(=C(/O)c3ccc(OC(C)C)cc3)C(=O)C(=O)N2CCN2CCOCC2)cc1` (centres undefined): the cell count in experiment [1] worked out at 526. Moreover, the inhibition in [1] is -2% (inactive); in [2] it was 7.7% (inactive); in experiment [4], -2.91% (inactive); in experiment [9] it was 2.83% (inactive). In addition, in [2], the nuclei count came to 166%. Besides, the z-score in [3] (setting [10]) worked out at 0.417; in experiment [3] (setting [11]), 1.31; in [3] (setting [12]), 0.598. Moreover, in experiment [5], the fluorescence slope was -0.295 (inactive). In addition, in experiment [6], the NADPH fluorescence slope was 1.7e-05 (inactive). Moreover, the slope in experiment [7] was 0.00456 (inactive). For the same compound, the result in experiment [8] was inactive.

Consider `CN(C)c1ccc(C2C3C(=O)N(c4ccc(C(=O)O)cc4)C(=O)C3ON2c2ccccc2)cc1` (centres undefined), for which, in experiment [1], the cell count came out at 491. Also, the inhibition in [1] is -9.3% (inactive); in [2] it was -30.7% (inactive); in experiment [4], -13.3% (inactive); in experiment [9] it was 13% (inactive). Besides, the nuclei count in experiment [2] was determined as 148%. For the same compound, the z-score was -0.854 in experiment [3] (setting [10]), -1.46 in experiment [3] (setting [11]) and 0.576 in [3] (setting [12]). For the same compound, the fluorescence slope in experiment [5] was -0.506 (inactive). For the same compound, the NADPH fluorescence slope in experiment [6] was -3.3e-05 (inactive). In experiment [7], the slope was 0.00498 (inactive). In addition, the result in [8] was inactive.

Regarding `CC1(C)Cc2c(C#N)c(SCC(=O)c3ccccc3)nc(N3CCCC3)c2CO1`, the cell count in experiment [1] was 520. Also, the inhibition in [1] was -6.5% (inactive); in experiment [2] it was 15.1% (inactive); in experiment [4], 9.82% (inactive); in experiment [9], 46.4% (inactive). This compound yielded a nuclei count in [2] of 115%. For the same compound, the z-score was 1.33 in experiment [3] (setting [10]), -0.926 in experiment [3] (setting [11]) and -0.674 in experiment [3] (setting [12]). For the same compound, the fluorescence slope in [5] was -0.395 (inactive). The NADPH fluorescence slope in [6] was 8.2e-06 (inactive). In addition, in experiment [7], the slope is 0.00654 (inactive). The call in [8] was inactive.

Turning to `CC(C)(C)NC(=O)CSc1nsc(SCC(=O)NC(C)(C)C)c1C#N`, the cell count in [1] was found to be 601. The inhibition in [1] was -26% (inactive); in [2] it was 18.9% (inactive); in experiment [4], -4.27% (inactive); in [9] it was 12.4% (inactive). Moreover, the nuclei count in [2] was 178%. For the same compound, the z-score is -0.466 in experiment [3] (setting [10]), -1.37 in [3] (setting [11]) and 0.955 in [3] (setting [12]). In experiment [5], the fluorescence slope is -0.412 (inactive). For the same compound, the NADPH fluorescence slope in experiment [6] was -6.5e-05 (inactive). Further, the slope in experiment [7] is 0.00541 (inactive). Further, the result in [8] was inactive.

Take `O=C(C1=C(O)C(=O)N(CCCN2CCOCC2)C1c1ccccn1)c1cccs1` (centres undefined): the cell count in experiment [1] was 506. The inhibition in experiment [1] is -11.2% (inactive); in [2], -117% (inactive); in experiment [4], -3.5% (inactive); in experiment [9], -6.32% (inactive). In experiment [2], this compound returned a nuclei count of 136%. In addition, the z-score in experiment [3] (setting [10]) is -1.2; in experiment [3] (setting [11]) it was -0.158; in experiment [3] (setting [12]) it was 2.08. Besides, in experiment [5], the fluorescence slope was -0.495 (inactive). Also, the NADPH fluorescence slope in experiment [6] was -5.5e-05 (inactive). Moreover, in experiment [7], the slope was 0.00674 (inactive). Further, in [8], the compound was classed as inactive.

For the compound `CCOC(=O)c1cc(C)n(Cc2cccc(OC)c2OC)c1C`, the cell count in [1] worked out at 502. The inhibition was -9.3% (inactive) in [1], -39.9% (inactive) in [2], 17% (inactive) in experiment [4] and 26.9% (inactive) in experiment [9]. Also, the nuclei count in [2] was 122%. For the same compound, the z-score in experiment [3] (setting [10]) is 1.01; in experiment [3] (setting [11]), 0.196; in experiment [3] (setting [12]), 0.00488. In addition, the fluorescence slope in experiment [5] was -0.496 (inactive). Also, the NADPH fluorescence slope in [6] was -9.4e-05 (inactive). Moreover, in experiment [7], the slope is 0.00511 (inactive). Besides, in experiment [8], the outcome was inactive.

Turning to `Cc1nn(-c2cccc(Cl)c2)c2c1C(c1ccncc1)C(C#N)=C(N)O2` (centres undefined), the cell count in experiment [1] was 374. The inhibition is -13.7% (inactive) in experiment [1], -56% (inactive) in [2], 2.46% (inactive) in [4] and -1.15% (inactive) in experiment [9]. This compound registered a nuclei count in experiment [2] of 98.8%. The z-score in experiment [3] (setting [10]) is -2.16; in [3] (setting [11]) it was -0.307; in experiment [3] (setting [12]), -1.54. Also, the fluorescence slope in experiment [5] was -0.382 (inactive). In addition, in experiment [6], the NADPH fluorescence slope was 4.7e-05 (inactive). Also, in [7], the slope is 0.00526 (inactive). For the same compound, the compound was classed as inactive in experiment [8].

For the compound `CC(C)(C)OC(=O)NCCC(=O)Oc1ccc2ccc(=O)oc2c1`, the cell count in experiment [1] was 499. In addition, the inhibition in [1] was -1.3% (inactive); in experiment [2] it was -209% (inactive); in experiment [4], -11% (inactive); in experiment [9], 16.5% (inactive). For the same compound, in experiment [2], the nuclei count was determined as 185%. In addition, the z-score in experiment [3] (setting [10]) came to 0.0263; in experiment [3] (setting [11]), 0.375; in experiment [3] (setting [12]), 0.541. Further, the fluorescence slope in experiment [5] was -0.362 (inactive). Besides, in [6], the NADPH fluorescence slope was -2.1e-05 (inactive). Besides, in experiment [7], the slope is 0.00495 (inactive). Further, in experiment [8], the result was inactive.

With `Cn1c(OCc2ccc3c(c2)OCO3)nc2c1c(=O)n(Cc1cccc(Cl)c1)c(=O)n2C`, the cell count in experiment [1] was 646. The inhibition is 5.7% (inactive) in experiment [1], -35.9% (inactive) in experiment [2], 9.61% (inactive) in experiment [4] and 4.63% (inactive) in experiment [9]. The compound further came in with a nuclei count in experiment [2] of 149%. The z-score was -0.768 in [3] (setting [10]), 0.366 in [3] (setting [11]) and 0.018 in [3] (setting [12]). The fluorescence slope in [5] is -0.484 (inactive). Also, the NADPH fluorescence slope in [6] was -0.000102 (inactive). The slope in experiment [7] is 0.00957 (inactive). Moreover, the compound was called inactive in [8].

The values are drawn from PubChem BioAssay.
